From ChEMBL document CHEMBL1144033, “Novel trans-3,4-dimethyl-4-(3-hydroxyphenyl)piperidines as mu opioid receptor antagonists with improved opioid receptor selectivity profiles” (Bioorg Med Chem Lett, 2008)
Active and inactive are the calls of the source. No cut-off for these calls is given here.

How the values were obtained:
[1] = target: T1, Kappa-type opioid receptor (Homo sapiens, UniProt P41145); experiment: Displacement of [3H]diprenorphine from human cloned kappa opioid receptor at 10 uM
[2] = target: T2, Delta-type opioid receptor (Homo sapiens, UniProt P41143); experiment: Displacement of [3H]diprenorphine from human cloned delta opioid receptor
[3] = target: T1, Kappa-type opioid receptor; experiment: Displacement of [3H]diprenorphine from human cloned kappa opioid receptor
Mus musculus [4] = experiment: Antagonist activity on morphine-induced gastrointestinal antitransit effect in Swiss Webster mouse at 0.1 mg/kg, sc after 1 hr; format: functional; parameters: scale not given: the % may be the effect or the level left; conditions: route subcutaneous
In short: (§1)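 Male Swiss-Webster mice (20-25 g), fasted overnight, got vehicle (10% DMSO:20% cremophor EL:70% saline) or compound s.c. Morphine (3 mg/kg s.c.) followed 25 min later. After a further 10 min, mice received 0.3 mL charcoal meal (charcoal:flour:water 1:2:8, w/w/v). Small intestine removed 25 min later; %GIT = charcoal leading-edge distance/intestine length ×100.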

[5] = target: T2, Delta-type opioid receptor; experiment: Displacement of [3H]diprenorphine from human cloned delta opioid receptor at 10 uM
[6] = target: Mu-type opioid receptor (Homo sapiens) (UniProt P35372); experiment: Displacement of [3H]diprenorphine from human cloned mu opioid receptor at 10 uM
Mus musculus [7] = experiment: Antagonist activity on morphine-induced gastrointestinal antitransit effect in Swiss Webster mouse at 0.3 mg/kg, po after 1 hr; format: functional, organism-based; parameters: dose 0.3 mg/kg
Mus musculus [8] = experiment: Antagonist activity on morphine-induced gastrointestinal antitransit effect in Swiss Webster mouse at 1 mg/kg, sc after 1 hr; format: functional; parameters: scale not given: the % may be the effect or the level left; conditions: route subcutaneous; in short: as §1
Mus musculus [9] = experiment: Antagonist activity on morphine-induced physical dependence in Swiss Webster mouse at 10 mg/kg, po; format: functional, organism-based; parameters: dose 10 mg/kg

T2 sequence (P41143 whole entry): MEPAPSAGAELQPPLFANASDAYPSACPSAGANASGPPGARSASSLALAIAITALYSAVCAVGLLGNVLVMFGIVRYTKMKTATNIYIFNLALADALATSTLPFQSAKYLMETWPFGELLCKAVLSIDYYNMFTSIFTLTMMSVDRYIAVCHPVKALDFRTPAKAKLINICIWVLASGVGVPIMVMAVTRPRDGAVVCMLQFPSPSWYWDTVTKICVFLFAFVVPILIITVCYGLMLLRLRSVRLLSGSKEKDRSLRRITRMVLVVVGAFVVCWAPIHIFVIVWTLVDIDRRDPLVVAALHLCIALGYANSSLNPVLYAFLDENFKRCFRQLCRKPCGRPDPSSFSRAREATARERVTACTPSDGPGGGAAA
T1 sequence (P41145 whole entry): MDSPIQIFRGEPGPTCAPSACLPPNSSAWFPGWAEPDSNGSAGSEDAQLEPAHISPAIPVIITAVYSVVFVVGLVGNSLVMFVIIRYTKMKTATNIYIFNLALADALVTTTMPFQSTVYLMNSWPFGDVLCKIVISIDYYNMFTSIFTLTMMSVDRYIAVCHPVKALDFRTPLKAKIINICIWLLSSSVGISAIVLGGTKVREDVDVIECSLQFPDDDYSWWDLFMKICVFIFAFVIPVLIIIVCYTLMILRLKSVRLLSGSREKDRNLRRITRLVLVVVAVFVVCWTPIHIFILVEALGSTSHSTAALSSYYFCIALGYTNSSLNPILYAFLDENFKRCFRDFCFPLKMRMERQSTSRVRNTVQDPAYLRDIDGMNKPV
Chain of Mu-type opioid receptor (Homo sapiens) (P35372 whole entry): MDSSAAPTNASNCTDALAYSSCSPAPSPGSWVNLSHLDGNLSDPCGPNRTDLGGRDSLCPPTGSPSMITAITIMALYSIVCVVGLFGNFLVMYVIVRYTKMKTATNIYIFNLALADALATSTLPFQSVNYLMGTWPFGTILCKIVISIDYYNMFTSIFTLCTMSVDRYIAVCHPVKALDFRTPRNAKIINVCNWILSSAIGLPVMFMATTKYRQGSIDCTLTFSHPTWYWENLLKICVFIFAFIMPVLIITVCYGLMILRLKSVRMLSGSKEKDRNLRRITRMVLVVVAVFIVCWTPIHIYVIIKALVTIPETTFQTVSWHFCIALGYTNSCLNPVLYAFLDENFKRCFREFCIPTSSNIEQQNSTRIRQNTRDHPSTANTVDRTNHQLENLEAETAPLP

| SMILES | Ki [2] | Ki [3] | further results |
| --- | --- | --- | --- |
| C[C@H]1CN(CCC(=O)N[C@@H](Cc2ccccc2)C(=O)O)CC[C@@]1(C)c1cccc(O)c1 | 990 nM | – | inhibition [1]: 39% |
| C[C@H]1CN(CCC(=O)N(c2ccccc2)[C@@H](Cc2ccccc2)C(=O)O)CC[C@@]1(C)c1cccc(O)c1 | 67 nM | 1400 nM | – |
| C[C@H]1CN(C[C@H](Cc2ccccc2)C(=O)NCC(=O)O)CC[C@@]1(C)c1cccc(O)c1 [ALVIMOPAN] | 12 nM | 100 nM | Activity (Mus musculus [4]): 69% |
| C[C@H]1CN(CCC(=O)N[C@@H](CCCCN)C(=O)O)CC[C@@]1(C)c1cccc(O)c1 | – | – | inhibition [5]: 11%; inhibition [1]: 3%; inhibition [6]: 45% |
| C[C@H]1CN(CCC(=O)N[C@@H](Cc2ccc(-c3ccccc3)cc2)C(=O)O)CC[C@@]1(C)c1cccc(O)c1 | 160 nM | 1100 nM | – |
| CCN(C(=O)CCN1CC[C@@](C)(c2cccc(O)c2)[C@@H](C)C1)[C@@H](Cc1ccccc1)C(=O)O | 510 nM | – | inhibition [1]: 44% |
| C[C@H]1CN(CCC(=O)N(C)[C@@H](Cc2ccccc2)C(=O)O)CC[C@@]1(C)c1cccc(O)c1 | 620 nM | – | inhibition [1]: 35% |
| C[C@H]1CN(C[C@H](Cc2ccccc2)C(=O)N[C@@H](CCc2ccccc2)C(=O)O)CC[C@@]1(C)c1cccc(O)c1 | 10 nM | 510 nM | – |
| C[C@H]1CN(CCC(=O)N[C@@H](CCc2ccccc2)C(=O)O)CC[C@@]1(C)c1cccc(O)c1 | 360 nM | 690 nM | – |
| C[C@H](NC(=O)[C@@H](Cc1ccccc1)CN1CC[C@@](C)(c2cccc(O)c2)[C@@H](C)C1)C(=O)O | 22 nM | 67 nM | – |
| C[C@H]1CN(CCC(=O)N(CC2CC2)[C@@H](Cc2ccccc2)C(=O)O)CC[C@@]1(C)c1cccc(O)c1 | 100 nM | 2200 nM | – |
| C[C@H]1CN(C[C@H](Cc2ccccc2)C(=O)N[C@@H](CC2CCCCC2)C(=O)O)CC[C@@]1(C)c1cccc(O)c1 | 15 nM | 720 nM | – |
| C[C@H]1CN(C[C@H](Cc2ccccc2)C(=O)N[C@@H](Cc2ccc(-c3ccccc3)cc2)C(=O)O)CC[C@@]1(C)c1cccc(O)c1 | 8.3 nM | 160 nM | – |
| C[C@H]1CN(CCC(=O)N[C@@H](CC2CCCCC2)C(=O)O)CC[C@@]1(C)c1cccc(O)c1 | 170 nM | – | inhibition [1]: 44% |
| C[C@H]1CN(C[C@H](Cc2ccccc2)C(=O)N[C@@H](Cc2ccccc2)C(=O)O)CC[C@@]1(C)c1cccc(O)c1 | 15 nM | 250 nM | – |
| C[C@H]1CN(CCC(=O)N(Cc2ccccc2)[C@@H](Cc2ccccc2)C(=O)O)CC[C@@]1(C)c1cccc(O)c1 | 39 nM | 550 nM | – |
| C[C@H]1CN(C[C@H](Cc2ccccc2)C(=O)N[C@@H](Cc2ccc3ccccc3c2)C(=O)O)CC[C@@]1(C)c1cccc(O)c1 | 3.2 nM | 240 nM | – |
| C[C@H]1CN(C[C@H](Cc2ccccc2)C(=O)N[C@@H](CCCCN)C(=O)O)CC[C@@]1(C)c1cccc(O)c1 | – | – | Activity (Mus musculus [4]): 64%; Activity (Mus musculus [7]): Active; Activity (Mus musculus [8]): 82%; Activity (Mus musculus [9]): inactive |
| C[C@H]1CN(CCC(=O)N(Cc2cccc(Cl)c2)[C@@H](Cc2ccccc2)C(=O)O)CC[C@@]1(C)c1cccc(O)c1 | 24 nM | 460 nM | – |
| C[C@H]1CN(C[C@H](Cc2ccccc2)C(=O)N[C@@H](CCC(=O)O)C(=O)O)CC[C@@]1(C)c1cccc(O)c1 | 360 nM | – | inhibition [1]: 26% |
| C[C@@H](NC(=O)[C@@H](Cc1ccccc1)CN1CC[C@@](C)(c2cccc(O)c2)[C@@H](C)C1)C(=O)O | 74 nM | 910 nM | – |
| C[C@H]1CN(C[C@H](Cc2ccccc2)C(=O)N[C@@H](CC(=O)O)C(=O)O)CC[C@@]1(C)c1cccc(O)c1 | 500 nM | – | inhibition [1]: 27% |
| CC(C)CN(C(=O)CCN1CC[C@@](C)(c2cccc(O)c2)[C@@H](C)C1)[C@@H](Cc1ccccc1)C(=O)O | – | 2200 nM | – |
| C[C@H]1CN(CCC(=O)N(Cc2ccc(-c3ccccc3)cc2)[C@@H](Cc2ccccc2)C(=O)O)CC[C@@]1(C)c1cccc(O)c1 | 52 nM | 230 nM | – |
| C[C@H]1CN(CCC(=O)NCC(=O)O)CC[C@@]1(C)c1cccc(O)c1 | – | – | inhibition [5]: 5%; inhibition [1]: 4%; inhibition [6]: 20% |
| C[C@H]1CN(CCC(=O)N(CCc2ccccc2)[C@@H](Cc2ccccc2)C(=O)O)CC[C@@]1(C)c1cccc(O)c1 | – | 1200 nM | – |
| C[C@H]1CN(C[C@H](Cc2ccccc2)C(=O)N[C@@H](Cc2cccc3ccccc23)C(=O)O)CC[C@@]1(C)c1cccc(O)c1 | 31 nM | 83 nM | – |
